{"source": "ChEMBL document CHEMBL1155999", "about": "“Discovery and biological profile of isoindolinone derivatives as novel metabotropic glutamate receptor 1 antagonists: a potential treatment for psychotic disorders” (Bioorg Med Chem Lett, 2009)", "key": {"[1]": {"experiment": "Oral bioavailability in rat at 3 mg/kg", "type": "ADME, organism-based", "conditions": "in vivo", "method_in_brief": "(§1)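 Rats dosed orally at 3 mg/kg and intravenously at 1 mg/kg. Oral bioavailability (F), half-life and total plasma clearance were derived from the plasma profiles.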"}, "[2]": {"experiment": "Half life in rat at 3 mg/kg, po and 1 mg/kg, iv", "type": "ADME, organism-based", "conditions": "in vivo", "method_in_brief": "as §1"}, "[3]": {"experiment": "Plasma clearance in rat at 3 mg/kg, po and 1 mg/kg, iv", "type": "ADME, organism-based", "method_in_brief": "as §1"}, "[4]": {"experiment": "Octanol to water distribution coefficient, log D at pH 7.4", "type": "physicochemical"}, "[5]": {"target": "Metabotropic glutamate receptor 5 (Homo sapiens, UniProt P41594)", "sequence (P41594 whole entry)": "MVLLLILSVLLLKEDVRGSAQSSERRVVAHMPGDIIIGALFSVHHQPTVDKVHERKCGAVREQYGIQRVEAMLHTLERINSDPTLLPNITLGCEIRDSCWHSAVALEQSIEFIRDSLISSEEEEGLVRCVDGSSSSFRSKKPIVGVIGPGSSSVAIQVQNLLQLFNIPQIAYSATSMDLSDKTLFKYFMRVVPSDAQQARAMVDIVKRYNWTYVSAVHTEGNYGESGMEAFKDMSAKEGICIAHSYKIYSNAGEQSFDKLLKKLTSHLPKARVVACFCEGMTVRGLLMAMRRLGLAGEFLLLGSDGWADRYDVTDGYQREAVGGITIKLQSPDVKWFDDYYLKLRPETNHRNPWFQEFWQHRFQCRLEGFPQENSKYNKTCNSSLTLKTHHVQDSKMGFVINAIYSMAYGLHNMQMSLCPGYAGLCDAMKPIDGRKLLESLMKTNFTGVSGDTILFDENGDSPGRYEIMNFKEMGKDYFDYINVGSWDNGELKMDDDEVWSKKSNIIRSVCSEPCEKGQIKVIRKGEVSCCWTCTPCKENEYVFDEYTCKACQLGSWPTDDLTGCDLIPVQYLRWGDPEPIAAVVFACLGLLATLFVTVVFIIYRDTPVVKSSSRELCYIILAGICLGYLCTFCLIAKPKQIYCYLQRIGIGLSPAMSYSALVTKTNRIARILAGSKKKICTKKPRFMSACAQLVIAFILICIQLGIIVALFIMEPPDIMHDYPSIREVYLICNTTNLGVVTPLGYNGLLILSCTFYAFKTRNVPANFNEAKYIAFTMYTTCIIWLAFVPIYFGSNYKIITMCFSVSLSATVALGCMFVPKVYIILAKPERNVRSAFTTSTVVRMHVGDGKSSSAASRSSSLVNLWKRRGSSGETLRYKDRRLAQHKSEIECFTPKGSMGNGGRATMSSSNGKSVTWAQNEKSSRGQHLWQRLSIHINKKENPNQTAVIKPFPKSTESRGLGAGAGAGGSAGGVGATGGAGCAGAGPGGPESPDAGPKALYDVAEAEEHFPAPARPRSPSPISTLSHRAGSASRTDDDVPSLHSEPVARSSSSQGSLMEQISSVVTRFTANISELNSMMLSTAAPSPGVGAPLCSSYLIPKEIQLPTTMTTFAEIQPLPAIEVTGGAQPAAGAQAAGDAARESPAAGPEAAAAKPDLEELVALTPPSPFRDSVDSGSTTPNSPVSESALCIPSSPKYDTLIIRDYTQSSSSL", "experiment": "Antagonist activity at human mGluR5 receptor expressed in CHO cell membranes assessed as inhibition of L-glutamate-induced calcium mobilization by FLIPR", "type": "functional, cell-based"}, "[6]": {"target": "T1, Metabotropic glutamate receptor 1 (Homo sapiens, UniProt Q13255)", "T1 sequence (Q13255 whole entry)": "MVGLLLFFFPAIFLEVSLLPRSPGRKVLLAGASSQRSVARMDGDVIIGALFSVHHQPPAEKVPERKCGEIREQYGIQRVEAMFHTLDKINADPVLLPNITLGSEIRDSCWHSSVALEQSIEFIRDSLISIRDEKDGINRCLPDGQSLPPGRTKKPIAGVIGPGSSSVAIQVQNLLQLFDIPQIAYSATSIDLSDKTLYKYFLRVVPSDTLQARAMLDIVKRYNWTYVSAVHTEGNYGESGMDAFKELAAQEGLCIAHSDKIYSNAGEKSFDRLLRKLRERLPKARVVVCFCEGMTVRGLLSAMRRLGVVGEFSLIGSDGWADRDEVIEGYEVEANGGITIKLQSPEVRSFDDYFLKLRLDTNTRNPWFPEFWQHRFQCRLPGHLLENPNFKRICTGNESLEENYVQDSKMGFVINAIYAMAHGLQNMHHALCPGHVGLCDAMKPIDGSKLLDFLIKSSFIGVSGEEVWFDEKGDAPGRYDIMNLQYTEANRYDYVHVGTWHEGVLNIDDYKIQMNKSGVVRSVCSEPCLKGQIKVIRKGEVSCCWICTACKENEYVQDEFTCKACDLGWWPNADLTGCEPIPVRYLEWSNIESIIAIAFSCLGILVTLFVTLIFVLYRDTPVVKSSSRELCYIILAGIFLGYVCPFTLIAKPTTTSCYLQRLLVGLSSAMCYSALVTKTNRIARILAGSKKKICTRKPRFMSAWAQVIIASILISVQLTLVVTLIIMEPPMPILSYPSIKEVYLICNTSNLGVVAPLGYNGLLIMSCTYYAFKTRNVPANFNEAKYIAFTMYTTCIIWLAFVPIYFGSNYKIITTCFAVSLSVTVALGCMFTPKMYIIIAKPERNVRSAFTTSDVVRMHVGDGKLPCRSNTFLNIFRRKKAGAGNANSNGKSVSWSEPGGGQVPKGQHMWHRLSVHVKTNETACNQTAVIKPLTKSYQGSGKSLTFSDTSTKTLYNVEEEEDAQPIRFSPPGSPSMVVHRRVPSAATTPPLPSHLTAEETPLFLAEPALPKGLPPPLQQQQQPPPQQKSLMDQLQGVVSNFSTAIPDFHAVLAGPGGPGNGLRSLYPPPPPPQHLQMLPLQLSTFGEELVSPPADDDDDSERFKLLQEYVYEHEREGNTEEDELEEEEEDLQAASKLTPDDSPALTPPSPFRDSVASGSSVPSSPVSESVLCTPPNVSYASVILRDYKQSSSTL", "experiment": "Antagonist activity at human mGluR1 receptor expressed in CHO cell membranes assessed as inhibition of L-glutamate-induced calcium mobilization by FLIPR", "type": "functional, cell-based", "method_in_brief": "(§2)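 Human mGluR1a stably expressed in CHO cells; antagonism read as inhibition of the intracellular Ca2+ rise on FLIPR. IC50 is the mean of at least three independent determinations, each run in duplicate, reported ± SEM.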"}, "[7]": {"target": "T1, Metabotropic glutamate receptor 1", "experiment": "Antagonist activity at human mGluR1 receptor quisqualic acid binding site expressed in CHO cell membranes assessed as inhibition of L-glutamate-induced calcium mobilization by FLIPR", "type": "functional", "method_in_brief": "as §2"}, "Rattus norvegicus [8]": {"system": "Rattus norvegicus", "experiment": "Antipsychotic-like effect in rat assessed as inhibition of MAP-induced prepulse inhibition at 1 mg/kg, po", "type": "functional, organism-based", "set-up": "dose 1 mg/kg", "method_in_brief": "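Rat prepulse inhibition model of methamphetamine-induced disruption. Test article given orally at 1 mg/kg.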"}, "[9]": {"experiment": "Oral bioavailability in rat at 1 mg/kg", "type": "ADME, organism-based", "conditions": "in vivo", "method_in_brief": "(§3)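 Rats dosed orally at 1 mg/kg and intravenously at 0.3 mg/kg. Oral bioavailability, half-life and total plasma clearance were derived from the plasma profiles.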"}, "Brain": {"system": "Brain", "experiment": "Drug uptake in mouse brain at 1 mg/kg, po after 30 mins", "conditions": "in vivo, 0.5 h"}, "[10]": {"target": "Metabotropic glutamate receptor 8 (Homo sapiens, UniProt O00222)", "sequence (O00222 whole entry)": "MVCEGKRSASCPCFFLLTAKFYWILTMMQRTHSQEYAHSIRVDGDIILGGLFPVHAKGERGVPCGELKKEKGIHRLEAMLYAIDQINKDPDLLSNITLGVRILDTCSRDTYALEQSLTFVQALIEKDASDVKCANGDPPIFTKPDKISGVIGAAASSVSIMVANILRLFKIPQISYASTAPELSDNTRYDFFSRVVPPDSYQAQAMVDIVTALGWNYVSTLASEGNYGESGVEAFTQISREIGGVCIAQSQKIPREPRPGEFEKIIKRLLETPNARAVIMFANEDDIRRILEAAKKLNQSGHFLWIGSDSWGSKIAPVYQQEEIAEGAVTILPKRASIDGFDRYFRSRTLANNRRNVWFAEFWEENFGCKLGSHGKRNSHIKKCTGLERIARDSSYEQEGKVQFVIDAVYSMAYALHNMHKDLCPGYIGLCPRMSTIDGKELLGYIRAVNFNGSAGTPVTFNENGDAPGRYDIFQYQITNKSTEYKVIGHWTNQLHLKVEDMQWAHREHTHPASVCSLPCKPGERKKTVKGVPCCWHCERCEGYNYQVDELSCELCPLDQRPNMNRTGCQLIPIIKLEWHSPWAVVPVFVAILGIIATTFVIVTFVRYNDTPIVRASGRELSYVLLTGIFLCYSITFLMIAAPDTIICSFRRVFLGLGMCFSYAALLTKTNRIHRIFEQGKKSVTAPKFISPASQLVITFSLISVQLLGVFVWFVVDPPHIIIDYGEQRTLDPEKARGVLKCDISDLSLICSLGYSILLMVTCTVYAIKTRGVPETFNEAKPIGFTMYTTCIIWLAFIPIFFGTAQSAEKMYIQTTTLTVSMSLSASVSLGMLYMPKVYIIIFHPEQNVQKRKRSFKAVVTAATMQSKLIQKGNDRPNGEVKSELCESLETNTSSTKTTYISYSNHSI", "experiment": "Antagonist activity at human mGluR8 receptor expressed in CHO cell membranes assessed as inhibition of L-glutamate-induced calcium mobilization by FLIPR", "type": "functional, cell-based"}, "[11]": {"experiment": "Half life in rat at 1 mg/kg, po and 0.3 mg/kg, iv", "type": "ADME, organism-based", "conditions": "in vivo", "method_in_brief": "as §3"}, "[12]": {"target": "Metabotropic glutamate receptor 2 (Homo sapiens, UniProt Q14416)", "experiment": "Antagonist activity at human mGluR2 receptor expressed in CHO cell membranes assessed as inhibition of L-glutamate-induced calcium mobilization by FLIPR", "type": "functional, cell-based"}, "[13]": {"target": "Metabotropic glutamate receptor 1 (Rattus norvegicus, UniProt P23385)", "sequence (P23385 whole entry)": "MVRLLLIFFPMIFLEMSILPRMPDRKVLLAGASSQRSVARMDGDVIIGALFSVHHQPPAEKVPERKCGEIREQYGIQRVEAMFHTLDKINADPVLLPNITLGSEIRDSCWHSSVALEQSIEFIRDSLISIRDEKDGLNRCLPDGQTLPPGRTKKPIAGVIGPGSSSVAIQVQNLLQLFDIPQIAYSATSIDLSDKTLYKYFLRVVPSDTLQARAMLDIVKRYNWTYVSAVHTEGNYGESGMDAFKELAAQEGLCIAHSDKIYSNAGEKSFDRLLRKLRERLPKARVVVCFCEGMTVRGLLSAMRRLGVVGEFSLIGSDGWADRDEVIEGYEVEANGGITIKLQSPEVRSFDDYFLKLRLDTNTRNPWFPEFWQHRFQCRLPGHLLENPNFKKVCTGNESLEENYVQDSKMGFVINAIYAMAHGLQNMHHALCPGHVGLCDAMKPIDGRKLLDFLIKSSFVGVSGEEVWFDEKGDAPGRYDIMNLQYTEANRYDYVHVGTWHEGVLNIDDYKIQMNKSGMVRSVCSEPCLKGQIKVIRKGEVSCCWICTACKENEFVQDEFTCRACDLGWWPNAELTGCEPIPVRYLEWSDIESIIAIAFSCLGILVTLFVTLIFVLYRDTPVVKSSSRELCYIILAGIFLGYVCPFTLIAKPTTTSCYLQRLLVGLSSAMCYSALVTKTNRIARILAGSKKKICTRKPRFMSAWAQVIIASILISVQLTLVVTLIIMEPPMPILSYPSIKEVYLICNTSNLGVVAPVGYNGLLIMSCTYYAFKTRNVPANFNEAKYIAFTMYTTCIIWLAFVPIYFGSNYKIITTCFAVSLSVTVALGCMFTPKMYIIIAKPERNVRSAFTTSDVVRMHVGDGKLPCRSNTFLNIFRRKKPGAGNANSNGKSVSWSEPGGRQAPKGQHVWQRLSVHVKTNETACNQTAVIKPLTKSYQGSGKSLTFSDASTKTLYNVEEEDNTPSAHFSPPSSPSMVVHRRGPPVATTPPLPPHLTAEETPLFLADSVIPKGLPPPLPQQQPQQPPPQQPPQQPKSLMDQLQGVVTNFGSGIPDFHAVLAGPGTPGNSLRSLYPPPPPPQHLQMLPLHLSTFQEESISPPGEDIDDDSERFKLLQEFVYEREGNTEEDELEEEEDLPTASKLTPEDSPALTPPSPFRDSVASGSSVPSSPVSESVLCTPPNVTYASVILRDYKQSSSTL", "experiment": "Antagonist activity at rat mGluR1 receptor expressed in CHO cell membranes assessed as inhibition of L-glutamate-induced calcium mobilization by FLIPR", "type": "functional, cell-based"}, "Mus musculus": {"system": "Mus musculus", "experiment": "Plasma concentration in mouse at 1 mg/kg, po after 30 mins"}, "[14]": {"experiment": "Plasma clearance in rat at 1 mg/kg, po and 0.3 mg/kg, iv", "type": "ADME, organism-based", "method_in_brief": "as §3"}, "Rattus norvegicus [15]": {"system": "Rattus norvegicus", "experiment": "Induction of catalepsy in rat at 30 mg/kg, po"}}, "note": "pIC50: −log10 of the molar value. Active and inactive are the calls of the source. No cut-off for these calls is given here."}
{"smiles": "Cc1c(-c2ccc3c(c2)CN(C(C)C)C3=O)nnn1-c1cccnc1F", "values": [{"measurement": "bioavailability", "setting": "[1]", "value": 96, "unit": "%"}, {"measurement": "half-life", "setting": "[2]", "value": 132, "unit": "min"}, {"measurement": "clearance", "setting": "[3]", "value": 5.9, "unit": "mL/min/kg"}, {"measurement": "logD", "setting": "[4]", "value": 2.2}, {"measurement": "pIC50", "setting": "[5]", "value": 5.64}, {"measurement": "pIC50", "setting": "[6]", "value": 8.26}]}
{"smiles": "Cc1c(-c2ccc3c(c2)CCC3=O)nnn1-c1cccnc1", "values": [{"measurement": "pIC50", "setting": "[6]", "value": 7.16}]}
{"smiles": "CCC(=O)c1ccc(-c2nnn(-c3cccnc3)c2C)cc1", "values": [{"measurement": "pIC50", "setting": "[6]", "value": 6.77}]}
{"smiles": "Cc1c(-c2ccc3c(c2)CN(C(C)C)C3=O)nnn1-c1ccc(F)cc1F", "values": [{"measurement": "pIC50", "setting": "[7]", "value": "< 5.00"}, {"measurement": "Activity", "setting": "Rattus norvegicus [8]", "value": "Active"}, {"measurement": "bioavailability", "setting": "[9]", "value": 46, "unit": "%"}, {"measurement": "Drug uptake", "setting": "Brain", "value": 0.45, "unit": "nmol/g"}, {"measurement": "pIC50", "setting": "[10]", "value": "< 5.00"}, {"measurement": "half-life", "setting": "[11]", "value": 42, "unit": "min"}, {"measurement": "pIC50", "setting": "[12]", "value": "< 5.00"}, {"measurement": "pIC50", "setting": "[13]", "value": 8.44}, {"measurement": "concentration at 0.5 h", "setting": "Mus musculus", "value": 170, "unit": "nM"}, {"measurement": "clearance", "setting": "[14]", "value": 20, "unit": "mL/min/kg"}, {"measurement": "Activity", "setting": "Rattus norvegicus [15]", "value": "inactive"}]}
{"smiles": "Cc1c(-c2ccc(C(=O)N3CCCC3)cc2)nnn1-c1cccnc1", "values": [{"measurement": "pIC50", "setting": "[6]", "value": 5.74}]}
{"smiles": "Cc1c(-c2ccc(C(=O)OC(C)C)cc2)nnn1-c1cccnc1", "values": [{"measurement": "pIC50", "setting": "[6]", "value": 7.48}]}
{"smiles": "Cc1c(-c2ccc(C(=O)C3CC3)cc2)nnn1-c1cccnc1", "values": [{"measurement": "pIC50", "setting": "[6]", "value": 7.66}]}
{"smiles": "Cc1c(C2=CCN(C(=O)N(C)C(C)C)CC2)nnn1-c1cccnc1F", "values": [{"measurement": "half-life", "setting": "[2]", "value": 12, "unit": "min"}, {"measurement": "pIC50", "setting": "[5]", "value": "< 5.00"}]}
{"smiles": "Cc1c(-c2ccc3c(c2)CC(C2CC2)C3=O)nnn1-c1cccnc1", "note": "(stereo not drawn)", "values": [{"measurement": "pIC50", "setting": "[6]", "value": 8.59}]}
{"smiles": "CCCN1Cc2cc(-c3nnn(-c4cccnc4F)c3C)ccc2C1=O", "values": [{"measurement": "bioavailability", "setting": "[1]", "value": 100, "unit": "%"}, {"measurement": "half-life", "setting": "[2]", "value": 60, "unit": "min"}, {"measurement": "clearance", "setting": "[3]", "value": 5.5, "unit": "mL/min/kg"}, {"measurement": "logD", "setting": "[4]", "value": 2.3}, {"measurement": "pIC50", "setting": "[5]", "value": 5.55}, {"measurement": "pIC50", "setting": "[6]", "value": 8.44}]}
{"smiles": "Cc1c(-c2ccc(C(=O)NC(C)C)cc2)nnn1-c1cccnc1", "values": [{"measurement": "pIC50", "setting": "[6]", "value": 6.68}]}
{"smiles": "Cc1c(-c2ccc3c(c2)CC(C)(C)C3=O)nnn1-c1cccnc1", "values": [{"measurement": "pIC50", "setting": "[6]", "value": 7.96}]}
{"smiles": "CCN1Cc2cc(-c3nnn(-c4cccnc4F)c3C)ccc2C1=O", "values": [{"measurement": "bioavailability", "setting": "[1]", "value": 62, "unit": "%"}, {"measurement": "half-life", "setting": "[2]", "value": 18, "unit": "min"}, {"measurement": "clearance", "setting": "[3]", "value": 19, "unit": "mL/min/kg"}, {"measurement": "logD", "setting": "[4]", "value": 1.8}, {"measurement": "pIC50", "setting": "[5]", "value": 5.96}, {"measurement": "pIC50", "setting": "[6]", "value": 8.48}]}
{"smiles": "Cc1c(-c2cccc(C(=O)OC(C)C)c2)nnn1-c1cccnc1", "values": [{"measurement": "pIC50", "setting": "[6]", "value": 5.62}]}
{"smiles": "Cc1c(-c2ccc3[nH]ccc3c2)nnn1-c1cccnc1", "values": [{"measurement": "pIC50", "setting": "[6]", "value": 6.60}]}
{"smiles": "Cc1c(-c2ccc(C(=O)N(C)C(C)C)cc2)nnn1-c1cccnc1", "values": [{"measurement": "pIC50", "setting": "[6]", "value": 6.06}]}
{"smiles": "Cc1nc2cc(-c3nnn(-c4cccnc4)c3C)ccc2s1", "values": [{"measurement": "pIC50", "setting": "[6]", "value": 5.82}]}
{"smiles": "Cc1c(-c2ccc3c(c2)CN(C2CC2)C3=O)nnn1-c1cccnc1F", "values": [{"measurement": "bioavailability", "setting": "[1]", "value": 100, "unit": "%"}, {"measurement": "half-life", "setting": "[2]", "value": 36, "unit": "min"}, {"measurement": "clearance", "setting": "[3]", "value": 8.1, "unit": "mL/min/kg"}, {"measurement": "logD", "setting": "[4]", "value": 1.9}, {"measurement": "pIC50", "setting": "[5]", "value": 5.27}, {"measurement": "pIC50", "setting": "[6]", "value": 8.46}]}
{"smiles": "Cc1c(-c2ccc3ncccc3c2)nnn1-c1cccnc1", "values": [{"measurement": "pIC50", "setting": "[6]", "value": 8.31}]}
{"smiles": "Cc1c(-c2ccc(C(=O)c3ccccc3)cc2)nnn1-c1cccnc1", "values": [{"measurement": "pIC50", "setting": "[6]", "value": 5.41}]}
{"smiles": "Cc1c(-c2ccc3ccccc3c2)nnn1-c1cccnc1", "values": [{"measurement": "pIC50", "setting": "[6]", "value": 6.52}]}
{"smiles": "CC(=O)c1ccc(-c2nnn(-c3cccnc3)c2C)cc1", "values": [{"measurement": "pIC50", "setting": "[6]", "value": 6.33}]}
